Results from ChEMBL document CHEMBL5724801, “EUbOPEN Chemogenomics Library - Multiplex” (2024).
Where “and” joins values, the source holds several entries; their conditions need not be identical. Equal entries are not always repeated.

Key:
[1] = tested on: Fibroblast; assay: Multiplex assay against human fibroblast; format: toxicity, cell-based
Method in brief: (§1)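 Tubulin, mitochondrial-mass and membrane-permeability phenotypes are per cents of healthy-nucleus cells. Cells were gated by CellPathfinder machine learning into Hoechst high-intensity objects or normal cells, normal cells into healthy, pyknosed or fragmented nuclei, and pyknosed cells into mitotic or apoptotic. Before that, live cells stained at seeding with Hoechst33342, BioTracker Green Microtubule Cytoskeleton Dye, MitoTracker Red and Annexin V Alexa Fluor 680 were imaged on a CQ1 microscope at 37°C and 5% CO2 after compound addition.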

[2] = tested on: HEK-293T; assay: Multiplex assay against HEK293T; format: toxicity, cell-based; conditions: human; method in brief: as §1
[3] = 12 h, 1 µM, compound concentration 1 uM
[4] = 12 h, 10 µM, compound concentration 10 uM
[5] = 24 h, 1 µM, compound concentration 1 uM
[6] = 24 h, 10 µM, compound concentration 10 uM
[7] = 48 h, 1 µM, compound concentration 1 uM
[8] = 48 h, 10 µM, compound concentration 10 uM

Br.CS(=O)(=O)Nc1c(O)ccc2c1CCCC2C1=NCCN1 (configuration not stated)
Population Apoptotic (%) [1, 3]: 17% and 31%
Population Healthy Nuclei (%) [1, 3]: 76% and 47%
Population Hoechst High Intensity Objects (%) [1, 3]: 1% and 8%
Population Membrane Permeable-Phenotype (%) [1, 3]: 0% and 7%
Population Mitochondria Different-Phenotype (%) [1, 3]: 5% and 8%
Population Mitotic Cells (%) [1, 3]: 82% and 68%
Population Normal (%) [1, 3]: 98% and 91%
Population Pyknosed Nuclei (%) [1, 3]: 14% and 19%
Population Tubulin-Different-Phenotype (%) [1, 3]: 20% and 38%
Total Cell Count [1, 3]: 167 and 192
Population Apoptotic (%) [1, 4]: 38% and 33%
Population Fragmented Nuclei (%) [1, 4]: 20% and 38%
Population Healthy Nuclei (%) [1, 4]: 47% and 45%
Population Hoechst High Intensity Objects (%) [1, 4]: 6% and 0%
Population Mitochondria Different-Phenotype (%) [1, 4]: 7% and 5%
Population Mitotic Cells (%) [1, 4]: 61% and 66%
Population Normal (%) [1, 4]: 93% and 99%
Population Pyknosed Nuclei (%) [1, 4]: 31% and 16%
Population Tubulin-Different-Phenotype (%) [1, 4]: 21% and 43%
Total Cell Count [1, 4]: 148 and 129
Population Apoptotic (%) [1, 5]: 56% and 33%
Population Fragmented Nuclei (%) [1, 5]: 12% and 25%
Population Healthy Nuclei (%) [1, 5]: 77% and 60%
Population Hoechst High Intensity Objects (%) [1, 5]: 1% and 7%
Population Membrane Permeable-Phenotype (%) [1, 5]: 0% and 2%
Population Mitochondria Different-Phenotype (%) [1, 5]: 3% and 7%
Population Mitotic Cells (%) [1, 5]: 43% and 66%
Population Normal (%) [1, 5]: 98% and 92%
Population Pyknosed Nuclei (%) [1, 5]: 10% and 14%
Population Tubulin-Different-Phenotype (%) [1, 5]: 16% and 41%
Total Cell Count [1, 5]: 159 and 180
Population Apoptotic (%) [1, 6]: 48% and 41%
Population Fragmented Nuclei (%) [1, 6]: 16% and 41%
Population Healthy Nuclei (%) [1, 6]: 60% and 44%
Population Hoechst High Intensity Objects (%) [1, 6]: 3% and 0%
Population Membrane Permeable-Phenotype (%) [1, 6]: 0% and 10%
Population Mitochondria Different-Phenotype (%) [1, 6]: 2% and 10%
Population Mitotic Cells (%) [1, 6]: 51% and 58%
Population Normal (%) [1, 6]: 96% and 99%
Population Pyknosed Nuclei (%) [1, 6]: 23% and 13%
Population Tubulin-Different-Phenotype (%) [1, 6]: 24% and 41%
Total Cell Count [1, 6]: 148 and 130
Population Apoptotic (%) [1, 7]: 57% and 38%
Population Fragmented Nuclei (%) [1, 7]: 14% and 26%
Population Healthy Nuclei (%) [1, 7]: 76% and 61%
Population Hoechst High Intensity Objects (%) [1, 7]: 4% and 5%
Population Membrane Permeable-Phenotype (%) [1, 7]: 4% and 0%
Population Mitochondria Different-Phenotype (%) [1, 7]: 3% and 9%
Population Mitotic Cells (%) [1, 7]: 42% and 61%
Population Normal (%) [1, 7]: 95% and 94%
Population Pyknosed Nuclei (%) [1, 7]: 8% and 12%
Population Tubulin-Different-Phenotype (%) [1, 7]: 24% and 41%
Total Cell Count [1, 7]: 167 and 177
Population Apoptotic (%) [1, 8]: 61% and 33%
Population Fragmented Nuclei (%) [1, 8]: 22% and 48%
Population Healthy Nuclei (%) [1, 8]: 61% and 44%
Population Hoechst High Intensity Objects (%) [1, 8]: 6% and 1%
Population Membrane Permeable-Phenotype (%) [1, 8]: 1% and 3%
Population Mitochondria Different-Phenotype (%) [1, 8]: 2% and 9%
Population Mitotic Cells (%) [1, 8]: 38% and 66%
Population Normal (%) [1, 8]: 93% and 98%
Population Pyknosed Nuclei (%) [1, 8]: 15% and 7%
Population Tubulin-Different-Phenotype (%) [1, 8]: 21% and 45%
Total Cell Count [1, 8]: 145 and 127
Population Apoptotic (%) [2, 3]: 40% and 43%
Population Fragmented Nuclei (%) [2, 3]: 7% and 5%
Population Healthy Nuclei (%) [2, 3]: 80% and 81%
Population Hoechst High Intensity Objects (%) [2, 3]: 5% and 8%
Population Membrane Permeable-Phenotype (%) [2, 3]: 0%
Population Mitochondria Different-Phenotype (%) [2, 3]: 45% and 52%
Population Mitotic Cells (%) [2, 3]: 59% and 56%
Population Normal (%) [2, 3]: 94% and 91%
Population Pyknosed Nuclei (%) [2, 3]: 12%
Population Tubulin-Different-Phenotype (%) [2, 3]: 26% and 18%
Total Cell Count [2, 3]: 407 and 334
Population Apoptotic (%) [2, 4]: 48% and 55%
Population Fragmented Nuclei (%) [2, 4]: 8% and 6%
Population Healthy Nuclei (%) [2, 4]: 76% and 79%
Population Hoechst High Intensity Objects (%) [2, 4]: 12% and 14%
Population Membrane Permeable-Phenotype (%) [2, 4]: 0%
Population Mitochondria Different-Phenotype (%) [2, 4]: 60% and 67%
Population Mitotic Cells (%) [2, 4]: 52% and 44%
Population Normal (%) [2, 4]: 87% and 85%
Population Pyknosed Nuclei (%) [2, 4]: 14%
Population Tubulin-Different-Phenotype (%) [2, 4]: 33% and 26%
Total Cell Count [2, 4]: 381 and 292
Population Apoptotic (%) [2, 5]: 38% and 55%
Population Fragmented Nuclei (%) [2, 5]: 10% and 6%
Population Healthy Nuclei (%) [2, 5]: 79% and 80%
Population Hoechst High Intensity Objects (%) [2, 5]: 5% and 8%
Population Membrane Permeable-Phenotype (%) [2, 5]: 1% and 0%
Population Mitochondria Different-Phenotype (%) [2, 5]: 34% and 41%
Population Mitotic Cells (%) [2, 5]: 61% and 44%
Population Normal (%) [2, 5]: 94% and 91%
Population Pyknosed Nuclei (%) [2, 5]: 10% and 13%
Population Tubulin-Different-Phenotype (%) [2, 5]: 21% and 17%
Total Cell Count [2, 5]: 549 and 387
